How the values were obtained:
[1] = target: Transcription intermediary factor 1-alpha (Homo sapiens, UniProt O15164); assay: Binding affinity to human TRIM24 (P790 to P977 residues) expressed in bacterial expression system by BROMOScan assay
Homo sapiens [2] = species on record: Homo sapiens; assay: Selectivity index, ratio of Kd for human CREBBP (R1081 to G1197 residues) to Kd for human BRDT bromodomain 2 (K250 to E382 residues)
[3] = target: Bromodomain-containing protein 4 (Homo sapiens, UniProt O60885); assay: Binding affinity to human BRD4 bromodomain 2 (K333 to E460 residues) expressed in bacterial expression system by BROMOscan assay
Mus musculus [4] = assay: Toxicity in SCID mouse xenografted with human MDA-MB-231 cells assessed as change in body weight at 10 to 50 mg/kg administered via oral gavage measured 2 to 3 times per week during compound dosing and measured weekly post treatment; format: organism-based; details: in vivo
In short: (§1)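 Xenografts raised by subcutaneous dorsal injection of 5 × 10⁶ cells in 50% Matrigel into SCID mice, one tumor per mouse. Mice randomized to treatment or vehicle groups at about 100 mm3 tumor volume. Compounds given by oral gavage at the indicated dose-schedules, with percentage body-weight change tracked alongside tumor volume (L × W²/2).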

RS4-11 [5] = assay: Antitumor activity against human RS4:11 cells xenografted in SCID mouse assessed as tumor growth inhibition at 25 mg/kg administered via oral gavage measured on day 35; format: functional; details: RS4-11, po, 840 h, read-out: TGI
In short: (§2)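 SCID mice were implanted subcutaneously on the dorsal side with 5 × 10⁶ MDA-MB-231 or RS4;11 cells in 50% Matrigel, one tumor per mouse. At ca. 100 mm3, mice were randomized to treatment or vehicle groups and dosed by oral gavage. Tumor volume = L × W²/2. Body weight change tracked. p values by two-tailed unpaired t-test.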

Homo sapiens [6] = species on record: Homo sapiens; assay: Selectivity index, ratio of Kd for human CECR2 (P423 to D543 residues) to Kd for human BRDT bromodomain 1 (N21 to E137 residues)
Mus musculus [7] = assay: Toxicity in SCID mouse xenografted with human RS4:11 cells assessed as change in body weight at 10 to 50 mg/kg administered via oral gavage measured 2 to 3 times per week during compound dosing and measured weekly post treatment; format: organism-based; details: in vivo; in short: as §1
Homo sapiens [8] = species on record: Homo sapiens; assay: Selectivity index, ratio of Kd for human CECR2 (P423 to D543 residues) to Kd for human BRD3 bromodomain 1 (P24 to E144 residues)
MDA-MB-231 [9] = assay: Antitumor activity against human MDA-MB-231 cells xenografted in SCID mouse assessed as tumor growth inhibition at 25 mg/kg administered via oral gavage measured on day 44; format: functional; details: MDA-MB-231, po, 1056 h, read-out: TGI; in short: as §2
[10] = target: SWI/SNF-related matrix-associated actin-dependent regulator of chromatin subfamily A member 4 (Homo sapiens, UniProt P51532); assay: Binding affinity to human SMARCA4 (A1448 to S1575 residues) expressed in bacterial expression system by BROMOScan assay
Sequence of SWI/SNF-related matrix-associated actin-dependent regulator of chromatin subfamily A member 4 (P51532 whole entry, the tested form may be a part): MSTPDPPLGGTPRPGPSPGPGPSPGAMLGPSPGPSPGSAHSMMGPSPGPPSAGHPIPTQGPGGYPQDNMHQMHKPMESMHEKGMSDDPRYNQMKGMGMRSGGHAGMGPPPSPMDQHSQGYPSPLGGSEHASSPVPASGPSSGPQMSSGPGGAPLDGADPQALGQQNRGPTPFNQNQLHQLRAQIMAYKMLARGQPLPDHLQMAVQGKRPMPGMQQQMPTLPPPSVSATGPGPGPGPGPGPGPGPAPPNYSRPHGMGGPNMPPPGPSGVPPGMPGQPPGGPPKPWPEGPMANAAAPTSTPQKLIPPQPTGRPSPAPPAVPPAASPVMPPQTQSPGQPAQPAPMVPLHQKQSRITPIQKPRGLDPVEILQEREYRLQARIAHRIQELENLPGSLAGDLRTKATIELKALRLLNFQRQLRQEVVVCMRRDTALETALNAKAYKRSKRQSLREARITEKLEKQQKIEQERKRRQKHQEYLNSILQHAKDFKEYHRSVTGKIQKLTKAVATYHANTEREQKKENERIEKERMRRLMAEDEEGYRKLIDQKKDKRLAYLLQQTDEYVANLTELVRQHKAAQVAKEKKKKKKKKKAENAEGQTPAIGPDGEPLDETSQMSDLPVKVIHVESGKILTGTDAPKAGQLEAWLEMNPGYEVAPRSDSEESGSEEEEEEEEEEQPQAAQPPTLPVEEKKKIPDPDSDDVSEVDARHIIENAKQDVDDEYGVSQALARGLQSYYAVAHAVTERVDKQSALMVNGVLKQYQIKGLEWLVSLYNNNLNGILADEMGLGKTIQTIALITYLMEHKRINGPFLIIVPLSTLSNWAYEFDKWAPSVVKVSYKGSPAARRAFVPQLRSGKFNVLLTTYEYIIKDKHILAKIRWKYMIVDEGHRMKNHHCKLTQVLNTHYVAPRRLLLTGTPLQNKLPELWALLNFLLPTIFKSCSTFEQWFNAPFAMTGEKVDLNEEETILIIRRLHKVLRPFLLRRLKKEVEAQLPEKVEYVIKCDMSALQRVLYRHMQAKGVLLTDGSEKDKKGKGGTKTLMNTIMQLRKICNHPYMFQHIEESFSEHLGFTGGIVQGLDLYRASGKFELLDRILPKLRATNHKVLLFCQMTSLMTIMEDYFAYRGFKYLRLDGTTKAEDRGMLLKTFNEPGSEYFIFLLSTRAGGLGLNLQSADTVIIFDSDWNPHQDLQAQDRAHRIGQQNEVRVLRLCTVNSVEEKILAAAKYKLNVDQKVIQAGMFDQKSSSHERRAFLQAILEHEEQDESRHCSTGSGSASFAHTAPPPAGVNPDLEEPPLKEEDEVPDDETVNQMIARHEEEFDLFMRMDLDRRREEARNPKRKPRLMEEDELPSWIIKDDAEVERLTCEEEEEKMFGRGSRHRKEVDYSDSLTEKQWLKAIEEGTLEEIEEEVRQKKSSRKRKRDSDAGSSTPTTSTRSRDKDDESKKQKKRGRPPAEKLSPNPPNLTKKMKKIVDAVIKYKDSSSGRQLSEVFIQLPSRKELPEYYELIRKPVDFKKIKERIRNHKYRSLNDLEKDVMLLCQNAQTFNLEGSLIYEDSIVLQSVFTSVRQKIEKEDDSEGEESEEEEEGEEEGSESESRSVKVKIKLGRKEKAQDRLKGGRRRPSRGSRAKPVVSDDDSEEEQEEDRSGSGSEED

[11] = target: Nucleosome-remodeling factor subunit BPTF (Homo sapiens, UniProt Q12830); assay: Binding affinity to human FALZ (S2791 to H2911 residues) expressed in bacterial expression system by BROMOScan assay
Homo sapiens [12] = species on record: Homo sapiens; assay: Selectivity index, ratio of Kd for human CECR2 (P423 to D543 residues) to Kd for human BRD2 bromodomain 1 (K71 to N194 residues)
MDA-MB-231 [13] = assay: Antitumor activity against human MDA-MB-231 cells xenografted in SCID mouse assessed as tumor growth inhibition at 50 mg/kg administered via oral gavage measured on day 44; format: functional; details: MDA-MB-231, po, 1056 h, read-out: TGI
In short: (§3)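 Each SCID mouse received a single dorsal subcutaneous tumor of 5 × 10⁶ RS4;11 or MDA-MB-231 cells in 50% Matrigel. At about 100 mm3, mice were randomised to treatment or vehicle control groups. Dosing was by oral gavage at the stated schedules. Tumor volume was L × W²/2, and body weight was tracked. TGI versus vehicle at end of treatment was tested by unpaired two-tailed t-test.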

[14] = target: Bromodomain-containing protein 1 (Homo sapiens, UniProt O95696); assay: Binding affinity to human BRD1 (E556 to A688 residues) expressed in bacterial expression system by BROMOScan assay
Homo sapiens [15] = species on record: Homo sapiens; assay: Selectivity index, ratio of Kd for human EP300 (A1040 to G1161 residues) to Kd for human BRD3 bromodomain 2 (G306 to P416 residues)
[16] = Drug uptake in tumor of SCID mouse xenografted with human MDA-MB-231 cells at 50 mg/kg administered via oral gavage measured after 6 hrs; format: ADME, organism-based, Neoplasm; details: read-out: Drug uptake
In short: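 Limited PK in SCID mice bearing MDA-MB-231 tumors, 50 mg/kg given by oral gavage. Plasma and tumor tissue drug levels measured at two time points per compound. Values are the mean of two mice/tumors per time point.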

RS4-11 [17] = assay: Antitumor activity against human RS4:11 cells xenografted in SCID mouse assessed as tumor growth inhibition at 50 mg/kg administered via oral gavage measured on day 35; format: functional; details: RS4-11, po, 840 h, read-out: TGI; in short: as §3
[18] = target: Bromodomain-containing protein 8 (Homo sapiens, UniProt Q9H0E9); assay: Inhibition of BRD8 bromodomain 1 (unknown origin) by BROMOScan assay
Sequence of Bromodomain-containing protein 8 (Q9H0E9 whole entry, the tested form may be a part): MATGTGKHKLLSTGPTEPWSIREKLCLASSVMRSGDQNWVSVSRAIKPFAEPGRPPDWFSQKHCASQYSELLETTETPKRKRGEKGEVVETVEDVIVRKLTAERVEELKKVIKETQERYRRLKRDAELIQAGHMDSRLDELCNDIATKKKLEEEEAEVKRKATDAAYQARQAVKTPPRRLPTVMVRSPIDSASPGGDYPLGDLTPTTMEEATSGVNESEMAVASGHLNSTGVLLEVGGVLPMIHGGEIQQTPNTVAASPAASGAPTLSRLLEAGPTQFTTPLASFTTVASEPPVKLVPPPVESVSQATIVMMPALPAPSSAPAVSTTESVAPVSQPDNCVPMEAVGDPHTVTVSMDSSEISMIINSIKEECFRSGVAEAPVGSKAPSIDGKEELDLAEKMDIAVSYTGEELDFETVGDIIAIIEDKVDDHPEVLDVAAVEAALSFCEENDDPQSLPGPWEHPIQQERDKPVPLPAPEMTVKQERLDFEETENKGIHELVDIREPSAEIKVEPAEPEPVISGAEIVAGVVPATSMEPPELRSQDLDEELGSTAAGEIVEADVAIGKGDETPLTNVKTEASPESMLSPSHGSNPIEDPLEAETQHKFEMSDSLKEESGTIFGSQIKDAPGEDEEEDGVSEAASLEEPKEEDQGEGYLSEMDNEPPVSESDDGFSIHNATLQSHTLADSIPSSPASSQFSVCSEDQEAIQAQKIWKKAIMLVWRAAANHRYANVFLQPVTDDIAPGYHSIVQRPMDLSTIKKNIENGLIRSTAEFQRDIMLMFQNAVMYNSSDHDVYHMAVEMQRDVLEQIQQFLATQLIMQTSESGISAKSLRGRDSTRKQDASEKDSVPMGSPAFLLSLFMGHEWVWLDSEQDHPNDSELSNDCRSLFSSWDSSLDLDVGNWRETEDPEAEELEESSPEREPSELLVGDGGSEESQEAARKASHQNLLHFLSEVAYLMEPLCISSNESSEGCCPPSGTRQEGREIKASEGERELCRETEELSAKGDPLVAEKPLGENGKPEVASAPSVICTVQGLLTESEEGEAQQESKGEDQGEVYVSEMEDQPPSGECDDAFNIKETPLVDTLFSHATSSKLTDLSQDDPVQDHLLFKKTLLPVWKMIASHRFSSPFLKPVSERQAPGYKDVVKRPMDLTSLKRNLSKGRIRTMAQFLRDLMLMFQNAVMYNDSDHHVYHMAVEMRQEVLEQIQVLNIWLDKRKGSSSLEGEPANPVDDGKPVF

[19] = target: Bromodomain-containing protein 3 (Homo sapiens, UniProt Q15059); assay: Binding affinity to human BRD3 bromodomain 2 (G306 to P416 residues) expressed in bacterial expression system by BROMOscan assay
Sequence of Bromodomain-containing protein 3 (Q15059 whole entry, the tested form may be a part): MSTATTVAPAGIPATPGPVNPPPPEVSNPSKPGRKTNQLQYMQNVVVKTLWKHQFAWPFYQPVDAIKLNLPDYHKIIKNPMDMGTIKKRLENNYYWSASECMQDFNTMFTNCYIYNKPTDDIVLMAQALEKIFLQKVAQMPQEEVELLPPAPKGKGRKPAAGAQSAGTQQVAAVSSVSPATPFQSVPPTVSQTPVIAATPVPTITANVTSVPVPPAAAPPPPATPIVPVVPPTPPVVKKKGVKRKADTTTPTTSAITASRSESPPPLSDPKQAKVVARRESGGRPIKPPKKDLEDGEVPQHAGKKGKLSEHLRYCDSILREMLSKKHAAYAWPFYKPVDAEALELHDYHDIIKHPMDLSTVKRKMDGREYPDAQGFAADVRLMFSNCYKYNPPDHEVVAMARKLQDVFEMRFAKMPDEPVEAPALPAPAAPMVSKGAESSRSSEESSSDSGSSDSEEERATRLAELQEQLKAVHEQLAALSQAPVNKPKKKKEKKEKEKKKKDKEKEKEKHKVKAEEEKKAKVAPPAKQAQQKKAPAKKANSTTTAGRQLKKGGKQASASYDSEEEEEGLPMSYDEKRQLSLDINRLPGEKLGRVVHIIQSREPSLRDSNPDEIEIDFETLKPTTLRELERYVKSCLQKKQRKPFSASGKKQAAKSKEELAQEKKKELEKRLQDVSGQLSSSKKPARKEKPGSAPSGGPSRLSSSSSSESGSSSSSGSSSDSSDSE

Homo sapiens [20] = species on record: Homo sapiens; assay: Selectivity index, ratio of Kd for human EP300 (A1040 to G1161 residues) to Kd for human BRD4 bromodomain 1 (N44 to E168 residues)

Sequence of Transcription intermediary factor 1-alpha (O15164 whole entry, the tested form may be a part): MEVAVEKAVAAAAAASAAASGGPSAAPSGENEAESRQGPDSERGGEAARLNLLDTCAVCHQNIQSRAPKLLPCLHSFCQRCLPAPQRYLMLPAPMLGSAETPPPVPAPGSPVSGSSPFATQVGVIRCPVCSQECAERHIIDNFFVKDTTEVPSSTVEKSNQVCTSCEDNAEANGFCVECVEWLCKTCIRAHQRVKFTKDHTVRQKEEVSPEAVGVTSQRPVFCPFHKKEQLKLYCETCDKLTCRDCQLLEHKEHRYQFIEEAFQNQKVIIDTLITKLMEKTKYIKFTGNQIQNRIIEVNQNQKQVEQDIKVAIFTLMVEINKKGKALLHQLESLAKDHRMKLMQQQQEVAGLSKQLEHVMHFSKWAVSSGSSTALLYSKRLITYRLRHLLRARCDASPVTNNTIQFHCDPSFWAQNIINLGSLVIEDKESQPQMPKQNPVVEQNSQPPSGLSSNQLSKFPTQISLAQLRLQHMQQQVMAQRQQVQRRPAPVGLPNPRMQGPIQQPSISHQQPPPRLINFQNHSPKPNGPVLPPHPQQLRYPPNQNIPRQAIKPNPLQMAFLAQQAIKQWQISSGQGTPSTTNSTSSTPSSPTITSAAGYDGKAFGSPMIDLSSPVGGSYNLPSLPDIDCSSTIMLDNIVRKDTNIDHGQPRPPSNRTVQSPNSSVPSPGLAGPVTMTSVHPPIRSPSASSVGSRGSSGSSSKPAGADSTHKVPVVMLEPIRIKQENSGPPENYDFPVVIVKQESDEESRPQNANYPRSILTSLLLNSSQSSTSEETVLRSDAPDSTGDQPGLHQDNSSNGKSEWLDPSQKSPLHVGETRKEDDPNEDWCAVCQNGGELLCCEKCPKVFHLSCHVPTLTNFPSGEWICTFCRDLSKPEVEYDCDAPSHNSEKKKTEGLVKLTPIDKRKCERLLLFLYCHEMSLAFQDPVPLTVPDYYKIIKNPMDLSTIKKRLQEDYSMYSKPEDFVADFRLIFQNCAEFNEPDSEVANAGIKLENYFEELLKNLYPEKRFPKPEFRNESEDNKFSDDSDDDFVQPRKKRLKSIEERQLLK

Work on `COc1cc2c(cc1-c1c(C)noc1C)[nH]c1nc(C)nc(Nc3cc(C4CC4)nn3C)c12` yielded a Kd [1] greater than 4 µM, a Selectivity Index (Homo sapiens [2]) greater than 20 and a Kd [3] of 0.0008 µM. For the same compound, the Activity (Mus musculus [4]) was “Non-Toxic”, the inhibition in vivo at 25 mg/kg (RS4-11 [5]) was 49.3% and the Selectivity Index (Homo sapiens [6]) was greater than 50. For the same compound, the Activity (Mus musculus [7]) was “Non-Toxic”, the Selectivity Index (Homo sapiens [8]) was greater than 50 and the inhibition in vivo at 25 mg/kg (MDA-MB-231 [9]) was 67.6%. For the same compound, the Kd [10] was greater than 5 µM, the Kd [11] was greater than 5 µM and the Selectivity Index (Homo sapiens [12]) was greater than 50. For the same compound, the inhibition in vivo at 50 mg/kg (MDA-MB-231 [13]) was 77.3%, the Kd [14] was greater than 5 µM and the Selectivity Index (Homo sapiens [15]) was greater than 50. The concentration at 6 h [16] was 3670 ng/g, the inhibition in vivo at 50 mg/kg (RS4-11 [17]) was 72.3% and the Kd [18] was greater than 5 µM. It also gave a Kd [19] of 0.00049 µM and a Selectivity Index (Homo sapiens [20]) greater than 50.

From ChEMBL document CHEMBL4145654, “Structure-Based Discovery of CF53 as a Potent and Orally Bioavailable Bromodomain and Extra-Terminal (BET) Bromodomain Inhibitor” (J Med Chem, 2018)
